Screening data from PubChem BioAssay.
KCNK9 block = KCNK9 potassium channel inhibitors, primary screen, HEK293 cells, thallium flux | B-score at 10 µM | AID 488922, 2010 | Potassium channel subfamily K member 9 (Homo sapiens), Q9NPC2 | FluxOR thallium flux fluorescence; hits give low values | 310,000 compounds, 1.2% hits;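 active = ratio B-score over 3 SD below the library mean, with starting fluorescence within 5 SD of its mean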;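 also: negative B-score means less thallium flux so channel inhibition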
hERG protect = hERG rescue from dofetilide block, primary screen, cell-based, CHO-hERG, FluxOR thallium flux, dofetilide IC70. Voltage-gated inwardly rectifying potassium channel KCNH2 (Homo sapiens), Q12809. dofetilide IC70 present. activation (rescue from dofetilide block), less the hit threshold, % at 10 µM. 310,000 compounds, 0.51% hits. AID 1511, 2009;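 active = activation above the mean of controls blocked by dofetilide plus 5 SD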;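 also: thallium influx through hERG after potassium depolarization seen as dye fluorescence rise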
KCNK3 block = human KCNK3 channel inhibitors, primary screen, CHO cells, FluxOR thallium flux, B-score; Potassium channel subfamily K member 3 (Homo sapiens), O14649; FluxOR fluorescence; hits give low values; B-score at 10 µM; 340,000 compounds, 0.84% hits; AID 602410, 2012;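 active = B-score under library mean minus 4 SD, starting fluorescence ratio at most library mean plus 5 SD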;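 also: more negative B-score means stronger inhibition of thallium flux through KCNK3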
KCNQ1 pot = potentiators or activators of KCNQ1 channel, primary screen, cell-based, thallium flux, high-throughput. CHO-K1 KCNQ1, thallium flux FluxOR fluorescence; hits give high values. 310,000 compounds, 0.35% hits. Potassium voltage-gated channel subfamily KQT member 1 (Homo sapiens), P51787. B-score at 10 µM;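 active = fluorescence ratio B-score, a plate-corrected score, at least three library SD, with initial intensity B-score within 5 SD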
Target sequence (P51787 whole entry, looked up): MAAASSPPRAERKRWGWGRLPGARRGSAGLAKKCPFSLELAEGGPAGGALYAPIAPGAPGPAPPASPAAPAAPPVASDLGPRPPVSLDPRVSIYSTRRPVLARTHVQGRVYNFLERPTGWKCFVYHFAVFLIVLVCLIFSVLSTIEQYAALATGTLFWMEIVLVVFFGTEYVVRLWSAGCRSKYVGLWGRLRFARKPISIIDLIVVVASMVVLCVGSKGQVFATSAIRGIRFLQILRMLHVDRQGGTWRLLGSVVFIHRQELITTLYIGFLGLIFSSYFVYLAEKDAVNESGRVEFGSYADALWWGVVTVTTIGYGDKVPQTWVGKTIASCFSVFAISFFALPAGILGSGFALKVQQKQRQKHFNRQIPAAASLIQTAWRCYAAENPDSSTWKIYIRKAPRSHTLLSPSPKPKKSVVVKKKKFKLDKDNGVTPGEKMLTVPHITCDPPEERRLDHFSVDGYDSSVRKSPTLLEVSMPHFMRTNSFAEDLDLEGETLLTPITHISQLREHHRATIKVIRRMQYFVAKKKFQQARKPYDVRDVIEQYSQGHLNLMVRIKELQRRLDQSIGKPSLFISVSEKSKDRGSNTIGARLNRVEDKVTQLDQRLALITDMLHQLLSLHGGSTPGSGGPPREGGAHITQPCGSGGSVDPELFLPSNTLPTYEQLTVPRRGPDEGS
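System: Stable KCNQ1 CHO-K1 line | Incubation: 90 min dye loading and 20 min compound exposure, both at room temperature | Measure: Ratio B score | Medium: Assay buffer for compound exposure, DMSO matched across wells | Compound dosing: Single-concentration screen | Probe or stimulus: K+/Tl+ depolarizing stimulus | Measured by: Kinetic FluxOR fluorescence, 10 s baseline plus 110 s post-stimulus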
Kir21 block = inhibitors of mouse Kir2.1 inward-rectifier potassium channel. HEK293-Kir2.1, FluxOR thallium flux fluorescence; hits give low values. B-score at 10 µM. Inward rectifier potassium channel 2 (Mus musculus), P35561. 310,000 compounds, 0.85% hits;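 active = fluorescence ratio B-score at or below minus 3 SD of library scores, with starting-brightness B-score within 2 SD, cut at about -4.2 in these data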;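 also: channel flux triggered by added potassium and thallium sulfate stimulus; B-score of peak minus minimum fluorescence over baseline after thallium stimulus; more negative B-score means stronger Kir2.1 block with less thallium influx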
KCNQ1 inh = inhibitors of human KCNQ1 channel, primary screen, cell-based, thallium flux, high-throughput | 310,000 compounds, 1.3% hits | CHO-K1 KCNQ1, FluxOR thallium flux fluorescence; hits give high values | B-score at 10 µM | Potassium voltage-gated channel subfamily KQT member 1 (Homo sapiens), P51787;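 active = compounds whose thallium flux B-score, printed positive for inhibition, exceeds three library SD while starting fluorescence stays within three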;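 also: channel opened by potassium depolarization with thallium stimulus after 20 min compound exposure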
KCNK9 block conf = KCNK9 potassium channel inhibitors, confirmation, HEK293 cells, thallium flux, duplicate | shares compounds with KCNK9 block | FluxOR thallium flux fluorescence | inhibition, % at 10 µM | 4,900 compounds, 43% hits;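 active = thallium signal inhibited by more than 5 SD of the compound-free buffer control wells, on both duplicate plates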
Kir2-1 spec = mouse Kir2.1 channel inhibition, confirmation, selectivity assay for KCNK9 modulator project, cell-based, HEK293, thallium flux; 4,900 compounds, 4% hits; shares compounds with KCNK9 block; inhibition, % at 10 µM; Kir2.1 cells, FluxOR thallium flux fluorescence;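 active = thallium signal drop more than 5 SD beyond the mean of the no-compound control wells, seen in both duplicate plates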;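 also: signal is fluorescence rise after thallium addition divided by baseline fluorescence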
KCNK9 uninduced = thallium flux in non-induced HEK293 cells, confirmation, counter-screen for KCNK9 inhibitor project, cell-based, second counter screen, non-induced KCNK9-HEK293. shares compounds with KCNK9 block. FluxOR thallium flux. inhibition, % at 10 µM. AID 492997, 2010. 4,900 compounds, 40% hits;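 active = thallium signal drop beyond 5 SD of the untreated control mean, on both duplicate plates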
KCNK3 confirm = retest of human KCNK3 channel inhibitors, confirmation, CHO cells, FluxOR thallium flux, triplicate | shares compounds with KCNK3 block | FluxOR fluorescence; 0% buffer, 100% carvedilol maximal block | ratio percent of control, % at 10 µM | 2,400 compounds, 99% hits;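 active = ratio percent of control, averaged over triplicates, above buffer control mean plus 5 SD, cut at about 64% in these data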;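 also: ratio is the fluorescence rise from min to max over baseline after thallium stimulus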
KCNK3 uninduced = thallium flux inhibition in non-induced cells, primary screen, counter-screen for KCNK3 inhibitor project, cell-based, non-induced KCNK3 line, FluxOR thallium, triplicate. shares compounds with KCNK3 block. non-induced KCNK3 parental cells; hits give low values. thallium flux ratio (lower = more inhibition) at 10 µM. 2,400 compounds, 40% hits. AID 651747, 2012;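 active = thallium flux ratio, averaged over three wells, more than 5 SD below the buffer control mean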;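 also: host cells are CHO cells without KCNK3 induction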
Hits are given with their value; - = inactive; . = no result given. In the library only some 3.7% were active in any assay of this set; here they are far more common.

SMILES	KCNK9 block	hERG protect	KCNK3 block	KCNQ1 pot	Kir21 block	KCNQ1 inh	KCNK3 confirm	KCNK3 uninduced	others
CC(C)n1c(=O)c(C=Nc2cccc([N+](=O)[O-])c2)c(O)n(CCc2ccccc2)c1=O	-	-	-	-	-	-	.	.	KCNK9 block conf=-;Kir2-1 spec=-;KCNK9 uninduced=-
Cc1ccc(CN2CCCN(Cc3ccccc3C)S2(=O)=O)cc1	-6.82	-	-10.3	-	-	-	121.3	-
Cc1ccc(NP(=O)(Oc2ccccc2)Oc2ccccc2)cc1	.	.	-	.	.	.	.	.
O=c1c(C=NCc2cccs2)c(O)n(C2CCCCC2)c(=O)n1C1CCCCC1	-	-	-	-	-	-	.	.	KCNK9 block conf=-;Kir2-1 spec=-;KCNK9 uninduced=-
COc1ccc(N=Cc2c(O)n(Cc3ccccc3)c(=S)[nH]c2=O)c(OC)c1	-	-	-8.73	-	-	6	151.3	-
COC(=O)C1=C(c2ccc(F)cc2OCc2ccccc2)C[C@@H]2CC[C@H]1N2C(=O)NCc1ccc2c(c1)OCO2	.	.	-	.	.	.	.	.
FC(F)(F)c1ccc2c(c1)N(CCCN1CCN(CCCl)CC1)c1ccccc1S2	-	-	-	-	-	-	.	.	KCNK9 block conf=-;Kir2-1 spec=-;KCNK9 uninduced=-
Clc1ccc(C(Cn2ccnc2)OCc2csc3c(Cl)cccc23)c(Cl)c1 (centres undefined)	.	.	-11.6	.	.	.	105.3	0.156
CCN(CC)C(=O)c1ccc(NC(=O)Nc2ccccc2F)cc1	-	-	-9.14	-	-	-	84.7	0.157
CCOC(=O)[C@@H]1[C@H]2COc3ccc(Br)cc3[C@H]2N2C(=O)N(c3cccc(C)c3)C(=O)[C@]12C	.	.	-	.	.	.	.	.
COC(=O)C1=C(c2cc3ccccc3s2)C[C@@H]2CC[C@H]1N2C(=O)N1CCC(C)CC1	-	-	-	-	-	-	.	.	KCNK9 block conf=-;Kir2-1 spec=-;KCNK9 uninduced=-
COc1ccc(C2=NCC(=O)N(CC(=O)NCc3ccco3)c3sc4c(c32)CCCC4)cc1	-	-	-8.88	-	-	-	104.3	-
N#CC(C#N)=Cc1ccc(-c2ccccc2F)o1	.	.	-	.	.	.	.	.
Clc1ccc(CCC(Cn2ccnc2)Sc2c(Cl)cccc2Cl)cc1 (centres undefined)	.	.	-14.4	.	.	.	119.7	0.153
CCCCn1c(=O)c(C(=O)Nc2ccccn2)c(O)c2ccccc21	-	-	-8.72	-	-	7	104.0	0.142
Nc1ccc(CCN2CCN(c3cccc(C(F)(F)F)c3)CC2)cc1	-	-	-	-	-	-	.	.	KCNK9 block conf=-;Kir2-1 spec=-;KCNK9 uninduced=-
CSc1ncc(CN2CCCC(C(=O)c3cccc(Cl)c3)C2)cn1 (centres undefined)	-	-	-	-	-	-	.	.	KCNK9 block conf=-;Kir2-1 spec=-;KCNK9 uninduced=-
Cc1ccc(CN2CCSc3ccc(C(=O)N4CCC5(CC4)OCCO5)cc32)cc1	-	-	-	-	-	-	.	.
CC1CCC(NCCc2ccc3c(c2)OCO3)CC1 (centres undefined)	-	-	-	-	-	-	.	.
CCCCn1c(=O)c(C=Nc2cc([N+](=O)[O-])ccc2OC)c(O)n(CCCCl)c1=O	-	-	-	-	-	-	.	.
CCOc1ccc(-n2c(-c3ccoc3)nc3ccccc3c2=O)cc1	-	-	-	-	-	-	.	.
O=C(NCc1ccccc1)c1cccn(Cc2ccccc2)c1=O	-	-	-9.78	-	-	-	108.0	-
CC(C)CCNC(=O)c1cc(C(=O)c2cc(Br)ccc2O)cn(CCC(C)C)c1=O	-	-	-11.4	-	-	-	102.7	-
O=C(CN1C(=O)CN=C(c2ccccc2Cl)c2cc(Cl)ccc21)NCc1ccco1	-	-	-	-	-	-	.	.
Nc1ccc(CCN2CCCC2)cc1	-	-	-	-	-	-	.	.
SMILES	KCNK9 block	hERG protect	KCNK3 block	KCNQ1 pot	Kir21 block	KCNQ1 inh	KCNK3 confirm	KCNK3 uninduced	others
CC1CN1P(=O)(Oc1ccccc1)N1CC1C (centres undefined)	.	.	-	.	.	.	.	.
CCN(CC)S(=O)(=O)c1cccc(N=Nc2c(O)n(CC)c(=S)n(CC)c2=O)c1	-6.76	-	-11.5	-	-	-	117.3	-
Cc1cccc(CN2CCN(c3ccc(Cl)cc3)CC2)c1	-	-	-	-	-	-	.	.	KCNK9 block conf=-;Kir2-1 spec=-;KCNK9 uninduced=-
O=C(CN1CC=C(c2ccccc2)CC1)NC(=O)NC1CCCCC1	-	-	-	-	-	-	.	.	KCNK9 block conf=-;Kir2-1 spec=-;KCNK9 uninduced=-
C[C@]12CCC3C(CC[C@H]4C[C@H](O)CC[C@]34C)C1CCC2=O (some centres undefined)	.	.	-	.	.	.	.	.
COC1=CC2[C@@H]3Cc4ccc(OC)c(O)c4[C@]2(CCN3C)CC1=O (some centres undefined)	.	.	-	.	.	.	.	.
N#CC1c2ccccc2-n2nncc2CN1Cc1cc(Cl)cc(Cl)c1 (centres undefined)	.	.	-	.	.	.	.	.
COc1ccc(CN2CCCC(C(=O)c3cccc(Cl)c3)C2)cc1 (centres undefined)	-	-	-	-	-8.8	-	.	.	KCNK9 block conf=-;Kir2-1 spec=32%;KCNK9 uninduced=-
